Assay results pooled from the literature.
Lines come from different studies, so protocols differ.
mraY: mraY (Staphylococcus aureus, UniProt Q2FZ93)
HTR2B: 5-hydroxytryptamine receptor 2B (HTR2B, Homo sapiens, UniProt P41595)

For `CCN1/C(=C/C(C)=O)Sc2ccc(F)cc21`, the inhibition was 20.8% (Substance-P receptor (TACR1, Homo sapiens, UniProt P25103); ligand displacement; radioligand; 10 µM).
The inhibition of `Cc1cc(O)c(-c2ccc([C@@H](C)CN(C)C)cc2)c2c1[nH]c(=O)c1sccc12` is reported as 1.28% (Acylglycerol kinase, mitochondrial (Homo sapiens, UniProt Q53H12); enzyme activity; inhibitor; 0.1 µM; lysate).
The inhibition of `CCCCCCC#Cc1cncc(-c2nnc(SCc3ccc(Cl)cc3)n2CCO)c1` is reported as 0% (mraY; cell-free assay; inhibitor; 250 µM).
`COc1cc2c3c(c1OC)-c1c(OC)ccc(N4CCOCC4)c1CC3N(C)CC2` (stereo not drawn) has an inhibition of 80% (HTR2B; ligand displacement; radioligand; 10 µM).
The inhibition of `Cc1cc(F)cc2c(CCC(=O)N[C@@H]3C(=O)NC[C@H]3O)c(-c3ccc(F)cc3)[nH]c12` is reported as 10% (HTR2B; cell-free assay; 10 µM).
`NC/C(=C\F)COc1cccc(Cn2c(=S)[nH]c(=O)c3[nH]cnc32)c1` has an inhibition of less than 50% (HTR2B; ligand displacement; radioligand; 10 µM).
With `COc1cc2c3c(c1OC)-c1c(OC)ccc(-c4ccc(C#N)cc4)c1CC3N(C)CC2` (stereo not drawn) the inhibition was 24% (5-hydroxytryptamine receptor 2C (HTR2C, Homo sapiens, UniProt P28335); ligand displacement; radioligand; 10 µM).
`CCCCCCC#Cc1cncc(-c2nnc(SCc3cc(C(F)(F)F)cc(C(F)(F)F)c3)n2CCCN)c1` gave an inhibition of 53% (mraY; cell-free assay; inhibitor; 250 µM).
`COc1cc2c3c(c1OC)-c1c(OC)ccc(NC(C)=O)c1CC3N(C)CC2` (stereo not drawn) gave an inhibition of 20% (HTR2B; ligand displacement; radioligand; 10 µM).
The inhibition of `CCCCCCC#Cc1cncc(-c2nnc(SCCCn3ccc(=O)[nH]c3=O)n2C)c1` is reported as 7% (mraY; enzyme activity; inhibitor; 100 µM).
For `CC[N+]1(C)CCc2cc(OC)c(OC)c3c2C1Cc1cccc(OC)c1-3` (stereo not drawn), the inhibition was 26% (HTR2B; ligand displacement; radioligand; 10 µM).
With `CCCCCCC#Cc1cncc(-c2nnc(SCc3cc([N+](=O)[O-])cc([N+](=O)[O-])c3)n2CCCN)c1` the inhibition was 100% (mraY; cell-free assay; inhibitor; 250 µM).
